Our source for the yeast fitness values is the RNAGym collection of RNA variant scans (doi:10.1126/science.aae0568).

To fix the notation:
B1: tRNA (parent)
chain: GUUCCGUUGGCGUAAUGGUAACGCGUCUCCCUCCUAAGGAGAAGACUGCGGGUUCGAGUCCCGUACGGAACG

Fewer inactive variants are shown than the library holds.

The variants in the data set derive from B1. Put plainly: yeast fitness relative to wild type (ratio to wild type); higher = fitter; tRNA-Arg(CCU), competitive growth, 37 C, YPD. The method, boiled down: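 Changes in genotype frequencies gave Darwinian fitness relative to wild type. Frequencies were read by 100-nucleotide paired-end sequencing of gene amplicons before and after pooled Saccharomyces cerevisiae strains, carrying tRNA-Arg(CCU) gene variants at the native locus, were competed in YPD at 37°C for 24 hours in six replicates. A genotype was kept only with ≥ 100 starting reads, and estimates < 0.5 were set to 0.5.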
On to C5G U26C C29U, for which the yeast fitness was no more than 0.5. In the case of A42U A43C, the yeast fitness came to 0.994.

As to A21G U32A C66U, the yeast fitness was 0.512. Take C4G C30G A69C A70G: the yeast fitness was no more than 0.5. To C30U G58C G63C belongs 0.57; to C29G U35G C60U, no more than 0.5.

Turning to U3G G17C G18C C22A C60A C66U, the yeast fitness is no more than 0.5.

Turning to U3A C22U G39A C66U A69C, the yeast fitness was no more than 0.5. In the case of G10A G63C C66U it was no more than 0.5. Consider C29A G51A C55A G56C A65U, for which the yeast fitness was no more than 0.5. To G9C A14C A69U belongs no more than 0.5; to A21U C66A, 0.574.

With C33U G39A A70U, the yeast fitness was no more than 0.5. Take G23A C30U U35C G48C U59A C66U: the yeast fitness is 0.526. To C22G C49G G68C belongs 0.529; to U7A C29A A65C, no more than 0.5.

For C11U U13C C30U A43G, the yeast fitness is no more than 0.5. As for G9A A36U C46U, the yeast fitness is no more than 0.5.

A20U G68C: the yeast fitness came to 0.86. To G9C G10C C66U belongs no more than 0.5; to C4G A15U A21G G48A G50C, no more than 0.5. For the variant C4G C24G, the yeast fitness amounted to 0.617. For the variant U16G U26G A36G G68C, the yeast fitness is 0.629.

With G6A U59C G68A, the yeast fitness stood at 0.567.

Regarding A37U G63C A69C, the yeast fitness is no more than 0.5.

As for U7C C49G G63A, the yeast fitness was found to be 0.748. For the variant U3A G6C, the yeast fitness turned out to be 0.662. In the case of G6C C11G C27U A42G it was no more than 0.5; in that of G10A U19C G41C, 0.532; in that of U26C C30U C46A U47G G50A, no more than 0.5. For the variant C5U U13C U19A A21U C24A U54C U59C A69G, the yeast fitness was found to be 0.524. Turning to U3G A20C A21G C61A, the yeast fitness is no more than 0.5.

In the case of G38C C60U C66G, the yeast fitness is no more than 0.5. In the case of U28A A42U, the yeast fitness worked out at 0.812. As to U3A C5A U8G G10A C31U U47C, the yeast fitness is 0.632. Take U8A C24A A70U: the yeast fitness is no more than 0.5. With C24U G38A, the yeast fitness stood at 0.819. In the case of U13G G17C C31U it was no more than 0.5.

Turning to U19C G50A C55A C66A, the yeast fitness came out at 0.516. Turning to G9A G39C A42C C49A, the yeast fitness was no more than 0.5. In the case of U19G C61G, the yeast fitness is 0.575. Regarding A42G C46A, the yeast fitness amounted to 0.908. In the case of U16C C31A A42U C62G A70C it was no more than 0.5.

In the case of C11U C24A A42G A57U U64A A69U, the yeast fitness was 0.505.

Regarding G6A C24U C66U, the yeast fitness is 0.647. As for G25A G39A, the yeast fitness is 0.973. In the case of A15G C34G C46U it was no more than 0.5. With C5U U16C U59G, the yeast fitness is no more than 0.5. As for C5U A14U C33G C46U A69C, the yeast fitness was no more than 0.5.

Turning to A14C C24G C31A C33G G44C, the yeast fitness stood at 0.584. As to C30A C31U U59C, the yeast fitness is 0.983. Turning to G56C A69C A70U, the yeast fitness was 0.605.

In the case of C55A G63C, the yeast fitness worked out at 0.603.

Consider G6A A45C, for which the yeast fitness worked out at 0.738. With C34U A40C A42C G48A C61G G67C G68A, the yeast fitness was no more than 0.5.

U3C G25C C49U: the yeast fitness worked out at 0.758. On to U13A C29G A43G, for which the yeast fitness was no more than 0.5. With U35A G44C, the yeast fitness turned out to be 0.71. Turning to C33U A36C A40U, the yeast fitness turned out to be 0.609.

C4G G41U C61A C66U: the yeast fitness is no more than 0.5. In the case of U16C U19G C27G C34U A40U U53A A70U it was 0.674; in that of A21G C46U, 0.97. C30G C33G A42G C49U C61U: the yeast fitness came to 0.663.

For the variant G50C G52A C61G, the yeast fitness was determined as 0.722. For U16A C34U A70U, the yeast fitness was no more than 0.5. Turning to G12U A15G A20C C24G, the yeast fitness is no more than 0.5. To U16G C24U C49G C66U belongs no more than 0.5; to A21G C46U G56C A69U, no more than 0.5. On to U2C C49A, for which the yeast fitness was 0.685. With C5G A20U G25A C31U G41A C55G, the yeast fitness is no more than 0.5. As to A14U A36C U53C A69C, the yeast fitness is no more than 0.5. In the case of A14U C34G C49G C66U, the yeast fitness is no more than 0.5. To C4G C5U U8A G12A G48A belongs no more than 0.5; to A14G A15G C33G C34U A43C C49G C61G C66U A69U, no more than 0.5. U16G C66U: the yeast fitness was 0.875. To A40G belongs 1.01; to G12C U16A C60G C61U G68A, no more than 0.5. In the case of C5A A57U G68U A70G it was 0.541; in that of G10A A14C G17A C22G C24G C30A, 0.775. For U3A G41C G63C A65U, the yeast fitness was no more than 0.5. With U16C A37G A42C A69U, the yeast fitness was no more than 0.5.

Turning to U7G U19C, the yeast fitness was found to be 0.767. With G10A A15C A37C C62A, the yeast fitness was found to be 0.636. In the case of A15U U16G U35A U59A, the yeast fitness was no more than 0.5. On to C24U C34G U35G G38A A45C, for which the yeast fitness is 0.646. Take G17A A70C: the yeast fitness is 0.842.

Take U7C G48A: the yeast fitness was 0.884.

Regarding U35C C49A, the yeast fitness was determined as 0.735. To U2C A37G A70C belongs 0.561; to G51C A65C C66U, no more than 0.5; to U3C U16C C30G C31G A37U, 0.718. Consider C31A G48C C61A A70G, for which the yeast fitness was no more than 0.5.

On to A21U A37U A40U G50C, for which the yeast fitness was no more than 0.5.

Take A37G A42U A65C A69C: the yeast fitness was no more than 0.5. With C22G U64G, the yeast fitness turned out to be 0.8. In the case of G9U C24G C55U, the yeast fitness was 0.668. Turning to C27A A65U, the yeast fitness came to 0.678.

Regarding U7A G12A G18U C31U C49G, the yeast fitness is no more than 0.5. Regarding U16A U26A C30G U59C, the yeast fitness is no more than 0.5. In the case of C4A G44C G51A G58C U59A it was no more than 0.5. C46U U59C: the yeast fitness was 1.03. In the case of G41A C49U G51C C61U, the yeast fitness is no more than 0.5. In the case of G18C G52C C60U it was 0.591; in that of A15C C31A C34A G67C, no more than 0.5. To C24A C31U G51A C62A belongs no more than 0.5; to G52C G63A A65G, no more than 0.5; to A15G C29G C33A G67A, 0.569. To G12A C61G belongs 0.605.

Regarding C24G C33G G50U U59C, the yeast fitness is no more than 0.5. Consider C11U U16A U54C, for which the yeast fitness was no more than 0.5.

A40U G44A: the yeast fitness came out at 0.981.

Regarding U3A A65G G68A A70U, the yeast fitness is 0.556. On to C4G G9A G39A G63A, for which the yeast fitness was no more than 0.5. As for G10C U47A G48A, the yeast fitness is 0.568.

Regarding C5U C61A, the yeast fitness was 0.612. With C33U C61A, the yeast fitness came to 0.52.

Take G10C A43C U47C C55U A69C: the yeast fitness is no more than 0.5. On to C5U G39A U53A, for which the yeast fitness was no more than 0.5. On to G12A A14G A21G C24G U28G, for which the yeast fitness was 0.674.

Turning to C29G G68U, the yeast fitness was 0.68.

On to A14G U19A A20G A40U, for which the yeast fitness is no more than 0.5. Consider C34G A43U A70C, for which the yeast fitness is no more than 0.5. Take A37G A42U: the yeast fitness is 0.787. Regarding U3C G9A A15U C30A A42G, the yeast fitness was 0.506. In the case of U7C C22U C29G G56A A70U it was no more than 0.5.

In the case of C5U U13G C33A A37C A70G, the yeast fitness was no more than 0.5.

Turning to A14G C46U G50C G51A C55U A57U C62G A70U, the yeast fitness was no more than 0.5. For the variant G9A A65U, the yeast fitness is 0.93. As for A40C A70U, the yeast fitness is 0.797.

On to U2C C30U C31U, for which the yeast fitness was determined as 0.698. Consider C4U U54C, for which the yeast fitness worked out at 0.921. With A21G G56A, the yeast fitness worked out at 1.08. As for G44A G50C A70G, the yeast fitness stood at 0.537. In the case of A15C C49G C62U it was 0.636; in that of C49A G63C A69G, no more than 0.5; in that of C5A C27A, 0.936.

In the case of C11U G56A C62A, the yeast fitness was determined as 0.567. To U2C G23C U28C A43U C60A belongs no more than 0.5; to U16A C66U, 0.897. For the variant A20U C29U A42G C49G C55A, the yeast fitness is no more than 0.5. Regarding U3A U13A C22U C24U, the yeast fitness was no more than 0.5. Take C24U A36U C46G C62A A69C: the yeast fitness is no more than 0.5. For the variant C11U C30G A40C C61U, the yeast fitness is no more than 0.5. In the case of C4U C29A G58A C61G A70U it was 0.548; in that of A36G C66G, 0.689; in that of C30G A42C C55U, no more than 0.5. U8A G12C U47C: the yeast fitness was no more than 0.5. With C22G C29G G41C, the yeast fitness is no more than 0.5. To C4A G9C C30A G39A C61G belongs no more than 0.5; to C5U G17A A40U A42C C49A G56A, no more than 0.5; to U2A U3G C11A U16C C22G A57C, no more than 0.5.

As to C5G U16A U19G A20C C27U C29U C30U A70G, the yeast fitness was no more than 0.5. Regarding C22G C27G C29G C34A A43U, the yeast fitness is no more than 0.5. Turning to C4U U64C, the yeast fitness was 0.962. As to C22U G25A U26G C62U A65U, the yeast fitness came out at 0.51.

For C27A A43C U54C, the yeast fitness was determined as 0.624. On to C34U A40G C46A, for which the yeast fitness was 0.579.

As for C5U A36U C60U, the yeast fitness was found to be 0.81.

Regarding C4U A15C C30G C49U A69C A70G, the yeast fitness is no more than 0.5. To C4U U13C C33U A65G belongs 0.617; to C11U C29A A36U G50C C55G C61G, 0.592; to C4U U7A A37C A40C G51A C55A G58A, no more than 0.5. Regarding C34G A43U C61G, the yeast fitness was 0.614. In the case of U16C C24U C30U C66U it was no more than 0.5. To C22U C27U C33G G44C belongs no more than 0.5; to C4G G41A A43C, no more than 0.5; to A14G U35G C55A G63A, no more than 0.5.
